# Screening data: PubChem, Broad Institute
# Cneo AK release: causes C. neoformans cell lysis. adenylate kinase release luminescence, 4 h; normalised: neutral wells 0, clomiphene wells 100. lysis activity, % at 15 µM. 360,000 tested, 0.2% active. AID 651654;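 active = mean lysis activity across replicates of at least 80%, whatever share of replicates individually reach that level; inactive = mean lysis activity below 80%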
#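 read-out = cell lysis signal | test system = log-phase Cryptococcus neoformans yeast cells | input = cells at 5 × 10^6 per mL | medium = fresh YPD growth medium | signal = luminescent adenylate kinase detection reagent | timing = 4 h at 37 °C static, read 1 h later | dosing = single dose | controls = Clomiphene as positive lysis control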
# CaV13 ICDI inh: Disruptors of the CACNA1D IQ motif to Ca2+-dependent inactivation inhibitor domain association, primary screening, Förster resonance energy transfer in intact living …; HEK cells, CFP/YFP FRET ICDI-IQ, plate reader, 10 min; percent FRET-ratio fall versus neutral wells; inhibition, % at 12.3 µM; 340,000 tested, 0.098% active;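 active = mean replicate inhibition of at least 30% and at least 1% of replicates passing that level; inconclusive = only one of the two criteria is met; inactive = neither criterion is met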;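 also: 0% = median of the neutral control wells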
# Ecoli rRNA inh: inhibitors of bacterial rRNA selective over humanized ribosomes; E. coli WT GFP vs humanized-ribosome RFP mutants, fluorescence, 24 h; hits give low values; DMSO median 0, no signal -100; GFP signal change (wild-type ribosome), % (test concentration not listed); 350,000 tested, 1.6% active; AID 720706;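 active = significant combined selectivity score with lowered wild-type GFP, culture density cut under 30%, mutant RFP and density less affected; inactive = any of these conditions unmet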
# CFTR F508del cor: CFTR F508del correction in bronchial cells; activity (quench increase), % at 7.58 µM; CFBE cells, YFP halide quenching; stimulated with forskolin plus potentiator P3; % fluorescence drop versus neutral controls; 350,000 tested, 0.36% active;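 active = mean added fluorescence quench of at least 8% versus neutral control, with both replicates also reaching 8%; inconclusive = only one of the mean or replicate conditions met; inactive = mean below 8% and not both replicates reaching 8%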;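 also: cells transiently co-express mutant CFTR-F508del with the halide-sensitive YFP; corrector assay measuring rescue of mutant channel to the surface after 24 h compound exposure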
# AID977621: wild-type E. coli growth inhibition versus H69 humanized strain – H69 mutant RFP, wild-type GFP, cherry-pick, dose response | shares compounds with Ecoli rRNA inh | fluorescence, 24 h | activity change, negative = inhibition at 50 µM | 1,900 tested, under 10 active | AID 977621;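 active = Wild-type ribosome reporter drop at least double the humanized mutant ribosome reporter drop, growth loss under a set limit; inconclusive = no clear call, values can overlap the other calls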;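 also: wild-type GFP and H69 mutant RFP strains grown together 50/50 in each well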
# AID977628: E. coli growth inhibition, wild-type GFP versus h24 humanized RFP strain, dose response, h24 mutant RFP vs wild-type GFP, cherry-pick. AID 977628. activity change, negative = inhibition at 50 µM. shares compounds with Ecoli rRNA inh. 1,900 tested, under 10 active. E. coli WT GFP strain growth, fluorescence, 24 h;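 active = compound lowering the normal-ribosome reporter at least twice as much as the humanized-ribosome reporter, growth loss under a set limit; inconclusive = no clear call, values can overlap the other calls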;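 also: wild-type GFP and h24 humanized RFP strains co-cultured 1 to 1 per well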
# Active calls of the source: *; ? = inconclusive; nt = not tested or not shown. Compounds with a hit are over-represented: about 1.7% of the library has one in this group of screens.
SMILES,Cneo AK release,CaV13 ICDI inh,Ecoli rRNA inh,CFTR F508del cor,AID977621,AID977628
C[C@H](CO)N1C[C@H](C)[C@@H](CN(C)C(=O)Nc2cccc(F)c2)OCc2ccccc2-c2c(n(C)c3ccccc23)C1=O,-1,nt,-15,2,nt,nt
COc1cccc2c1C(=O)c1c(O)c3c(c(O)c1C2=O)C[C@@](O)(C(=O)CO)C[C@@H]3O[C@H]1C[C@H](N)[C@@H](O)[C@H](C)O1,-2,nt,nt,nt,nt,nt
C[C@H]1CN([C@@H](C)CO)C(=O)c2cc(N(C)C)ccc2O[C@@H]1CN(C)C(=O)Nc1ccc(C(F)(F)F)cc1,0,nt,-21,0,nt,nt
CCOc1ccccc1C(=O)OCC(=O)NCCc1ccc(OC)cc1,-1,-16,-22*,-1,nt,nt
COc1ccccc1CC(=O)NCCCc1ccccc1,-6,-19,-23*,-1,-5.5,?
CN(C)c1ccc(-c2nnn(Cc3ccccc3Br)n2)cc1,-1,-7,-19*,2,?,nt
COCC#Cc1ccc2c(c1)O[C@H](CN(C)S(=O)(=O)c1cccc(F)c1)[C@H](C)CN([C@H](C)CO)S2(=O)=O,-1,nt,-9,-1,nt,nt
COc1ccc(-c2noc(=O)n2Cc2ccccc2Cl)cc1,0,-4,-15*,-3,nt,0.49
O=C(Nc1ccccc1)c1ccccc1NC(=O)c1ccccc1[N+](=O)[O-],1,-3,-20,-1,nt,nt
Cc1ccc(-c2cc(C(F)F)n3ncc(C(=O)N4CCCc5ccccc54)c3n2)cc1,0,-5,nt,nt,nt,nt
NC(=O)C1CCN(c2cc(Cl)ccc2[N+](=O)[O-])CC1,nt,-13,-22*,-4,-12,nt
CCc1cc(C(=O)N2CCCC(C(=O)c3cccc4ccccc34)C2)n(C)n1 (stereo not drawn),nt,-5,-26*,-4,-6.8,nt
CC(=O)NC12CC3CC(C1)CC(C(=O)Nc1nccs1)(C3)C2,-1,-5,nt,nt,nt,nt
Cc1noc(C)c1NC(=O)Nc1ccc2c(c1)C(=O)N([C@H](C)CO)C[C@H](C)[C@H](CN(C)C(=O)Nc1ccc3c(c1)OCO3)OCCCC[C@H](C)O2,1,nt,0,0,-1.4,12
COc1ccc(CCCc2nc3ccccc3[nH]2)cc1,nt,-15,-22*,-8,-5.8,?
CCOc1ccc(CN(C)C(=O)c2ccc(NS(=O)(=O)c3ccc4[nH]c(=O)[nH]c4c3)cc2)cc1,-3,-6,-17*,1,-25,?
c1ccc(CSCc2ccccc2)cc1,0,nt,-25*,1,4.9,0.76
CC1CCCCN1C(=O)C1CCCN(S(=O)(=O)c2cccc3nsnc23)C1 (stereo not drawn),9,-15,-20*,0,-7.1,?
O=C(/C=C/Nc1cccc(C(F)(F)F)c1)c1ccco1,nt,-5,5,-1,nt,nt
CSc1ccccc1OCc1cc(C(=O)N(C)Cc2nonc2C)no1,0,-2,-30*,-3,-14,-12
Cc1cc(CNC(=O)c2cc(-c3ccccc3)nc3ccccc23)nn1C,nt,-6,-24*,3,-7.1,-14
C[C@@H]1CN([C@@H](C)CO)C(=O)CCCn2nncc2CO[C@@H]1CN(C)C,nt,nt,2,-3,nt,nt
CC1CN(CC(=O)Nc2nc3ccccc3s2)CC(C)O1 (stereo not drawn),1,11,-15*,-3,5.1,?
COc1cccc(S(=O)(=O)N2C[C@@H](O)COC[C@@H]3O[C@@H](CC(=O)N4CCN(C)CC4)CC[C@H]32)c1,-5,nt,-8,3,nt,nt
Cc1nc(C(=O)NCC(=O)c2ccc(Cl)cc2)c(C(F)(F)F)o1,5,-4,4,-1,nt,nt
SMILES,Cneo AK release,CaV13 ICDI inh,Ecoli rRNA inh,CFTR F508del cor,AID977621,AID977628
C[C@@H]1CN([C@@H](C)CO)C(=O)c2cc(NS(=O)(=O)c3ccc(Cl)cc3)ccc2O[C@@H]1CN(C)Cc1ccc(C(F)(F)F)cc1,nt,nt,1,9.8*,nt,nt
CN1C(=O)c2cc(NC(=O)Cc3cccs3)ccc2OC[C@H]2O[C@H](CC(=O)NCC3CC3)CC[C@@H]21,-2,nt,7,-1,nt,nt
CNC[C@@H]1Oc2c(NC(=O)Nc3ccccc3)cccc2C(=O)N([C@H](C)CO)C[C@H]1C,-2,nt,1,-3,nt,nt
CC(C)(C)S(=O)(=O)Cc1nc(-c2ccc(Cl)c(Cl)c2)cs1,nt,-4,-15*,-2,-1,-2.6
CC(OC(=O)CCc1nc2ccccc2c(=O)[nH]1)C(=O)c1ccc(Br)cc1 (stereo not drawn),0,-5,-24*,0,nt,?
CN(C)c1ccc2c(c1)[C@H]1C[C@@H](CC(=O)NCC3CC3)O[C@@H](CO)[C@H]1O2,18,nt,1,0,nt,nt
COc1ccc(S(=O)(=O)N[C@@H]2CC[C@@H](CCn3cc(-c4cccc(F)c4)nn3)O[C@H]2CO)cc1,3,nt,-5,3,nt,nt
O=C(Nc1cc(S(=O)(=O)N2CCOCC2)ccc1N1CCOCC1)c1ccc([N+](=O)[O-])s1,0,-13,-18*,3,?,-1.9
CC(C)N1CC2(CC(c3ccccc3C(F)(F)F)=NO2)CN1C(=O)c1ccco1 (stereo not drawn),nt,-6,-20*,1,nt,?
C[C@@H]1CN(C)C(=O)Cc2cc(N(C)C)ccc2O[C@H]1CN(C)C,nt,nt,3,nt,nt,nt
Cc1cc(CNC(=O)COc2cc(F)ccc2[N+](=O)[O-])c2ccccc2n1,-3,-1,-1,4,nt,nt
OC[C@H]1[C@@H](c2ccc(C#Cc3cccnc3)cc2)[C@@H]2CN(Cc3ccccc3F)CCCCN12,2,nt,-25,0,nt,nt
Cn1c(=O)c2c(ncn2CC(O)CNc2ccc(F)cc2)n(C)c1=O (stereo not drawn),nt,8,-27*,2,-10,-5.4
O=C(CCC(=O)c1cccs1)OCC(=O)c1ccc(Cl)s1,0,nt,-18*,nt,-16,nt
CCn1ncc(Br)c1C(=O)Nc1ccc2c(c1)OCCO2,nt,0,-21*,0,nt,-9.9
CSc1c(-c2ccccn2)c(N)nn1C(=O)C1CC1,nt,-5,-24*,nt,nt,nt
COc1cc2c(C#CCCO)c(-c3ccc(C#N)cc3)oc(=O)c2cc1OC,2,-6,3,-1,nt,nt
CN1CCN(C(=O)c2cc3nc(-c4ccco4)cc(C(F)(F)F)n3n2)CC1,nt,-8,-27*,0,-9.9,-4.4
C[C@H]1CN([C@@H](C)CO)C(=O)Cc2cc(NC(=O)Cc3ccccc3)ccc2O[C@@H]1CN(C)Cc1ccc(C(=O)Nc2ccccc2N)cc1,nt,nt,-6,-1,nt,nt
CCOC(=O)C(CC)Sc1cc(C)nc2ccc(OC)cc12 (stereo not drawn),1,2,-30*,-1,-12,nt
